Measurements taken from ChEMBL document CHEMBL1221183, “Chemical modulation of receptor signaling inhibits regenerative angiogenesis in adult zebrafish” (Nat Chem Biol, 2006).
Active and inactive are the calls of the source. The calls are words filed in the database; no cut-off is given here.

Assays:
[1] = biological target: Vascular endothelial growth factor receptor 2 (Danio rerio) (UniProt Q5GIT4); assay: Inhibition of VEGFR2-mediated regenerative angiogenesis in adult zebrafish tail fin vessel at 100 to 500 nM after 3 days by microscopy
Method in brief: (§1)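 Adult fins cut at mid-fin level; fish kept in fish water with inhibitor (DMSO stock, final DMSO <0.1%) at 31-33 °C, up to six fish per liter, for 3 dpa. Tg(fli1:EGFP)y1 endothelial signal imaged by fluorescence microscopy, with perfusion shown by intracardiac angiography in the same fish.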

[2] = biological target: Vascular endothelial growth factor receptor 2 (Danio rerio) (UniProt Q5GIT4); assay: Inhibition of VEGFR2-mediated regenerative angiogenesis in adult zebrafish tail fin vessel at 500 to 1000 nM after 3 days by microscopy; format: tissue-based
[3] = biological target: Vascular endothelial growth factor receptor 2 (Danio rerio) (UniProt Q5GIT4); assay: Inhibition of VEGFR2-mediated regenerative angiogenesis in clom39-positive heterozygous adult zebrafish tail fin vessel assessed as vascularization of newly generated tissues at 100 nM measured on day 3 post treatment by angiography; format: tissue-based; set-up: scale not given: the % may be the effect or the level left
Method in brief: (§2)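 Fins of wild-type or mutant adults cut at mid-fin level, then kept 3 dpa in fish water or 100 nM PTK787 at 31-33 °C. Perfusion shown by intracardiac injection of fluorescent lectin or 70-kDa dextran (5 mg ml-1 in Danieau's, pH 7.6). Tissue regrowth and vessel regeneration measured for each fish and given as percentage of vascularization; ANOVA with Tukey tests.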

[4] = biological target: Vascular endothelial growth factor receptor 2 (Danio rerio) (UniProt Q5GIT4); assay: Effect on VEGFR2-mediated axonal outgrowth in adult zebrafish tail fin at 500 nM after 5 days by zn-12 staining-based immunohistochemistry
Method in brief: (§3)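 Fins fixed overnight at 4 °C in Dent's fixative, dehydrated in a methanol series, re-fixed in 4% paraformaldehyde for 2-24 h, then permeabilized in acetone at -20 °C for 20 min and blocked 1 h at 37 °C. Primary antibody zn-12, zns-5 or B-4 (smooth muscle actin) at 1:50-1:200 overnight at 4 °C; Cy2/Cy3 secondary at 1:200.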

[5] = biological target: Vascular endothelial growth factor receptor 2 (Danio rerio) (UniProt Q5GIT4); assay: Inhibition of VEGFR2-mediated regenerative angiogenesis in adult zebrafish tail fin at 500 nM treated for 3 days measured after 4 days of drug washout by angiography
Method in brief: (§4)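 Amputated adult Tg(fli1:EGFP)y1 fins recovered at 31-33 °C in fish water or 500 nM inhibitor (final DMSO <0.1%); in washout runs the drug was removed at 3 dpa. The same fish were imaged over several days.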

[6] = biological target: Vascular endothelial growth factor receptor 2 (Danio rerio) (UniProt Q5GIT4); assay: Inhibition of VEGFR2-mediated regenerative angiogenesis in adult zebrafish tail fin assessed as reduction of plexus formation at 500 nM treated for 3 days measured after 4 days of drug washout by angiography; method in brief: as §4
[7] = biological target: Vascular endothelial growth factor receptor 2 (Danio rerio) (UniProt Q5GIT4); assay: Inhibition of VEGFR2-mediated regenerative angiogenesis in adult zebrafish tail fin assessed as amount of tissue regeneration at 500 nM measured on day 14 post treatment by angiography; format: tissue-based; method in brief: as §4
[8] = biological target: Vascular endothelial growth factor receptor 2 (Danio rerio) (UniProt Q5GIT4); assay: Effect on VEGFR2-mediated VEGFA mRNA expression in adult zebrafish tail fin at 500 nM treated for 3 days measured on day 5 following drug washout by real-time PCR analysis
Danio rerio [9] = organism: Danio rerio; assay: Decrease in VEGFR2 gene expression in adult zebrafish tail fin at 500 nM up to 2 days by in-situ hybridization assay
Danio rerio [10] = organism: Danio rerio; assay: Decrease in VEGFR2 gene expression in adult zebrafish tail fin at 500 nM after 3 days by real-time PCR analysis
[11] = biological target: Vascular endothelial growth factor receptor 2 (Danio rerio) (UniProt Q5GIT4); assay: Effect on VEGFR2-mediated bone tissue regeneration in adult zebrafish tail fin at 500 nM after 5 days by zns-5 staining-based immunohistochemistry; method in brief: as §3
[12] = biological target: Vascular endothelial growth factor receptor 2 (Danio rerio) (UniProt Q5GIT4); assay: Inhibition of VEGFR2-mediated msxb mRNA expression in adult zebrafish tail fin at 500 nM measured on day 2 post treatment by in-situ hybridization assay
[13] = biological target: Vascular endothelial growth factor receptor 2 (Danio rerio) (UniProt Q5GIT4); assay: Complete inhibition of VEGFR2-mediated regenerative angiogenesis in adult zebrafish tail fin vessel at 500 nM after 3 days by microscopy; method in brief: as §1
[14] = biological target: Vascular endothelial growth factor receptor 2 (Danio rerio) (UniProt Q5GIT4); assay: Inhibition of VEGFR2-mediated regenerative angiogenesis in adult zebrafish tail fin distal vessel at 500 nM treated for 3 days post 5 days of amputation period measured on day 8 by angiography; method in brief: as §4
[15] = biological target: Vascular endothelial growth factor receptor 2 (Danio rerio) (UniProt Q5GIT4); assay: Inhibition of VEGFR2-mediated shh mRNA expression in adult zebrafish tail fin at 500 nM measured on day 2 post treatment by in-situ hybridization assay
[16] = biological target: Vascular endothelial growth factor receptor 2 (Danio rerio) (UniProt Q5GIT4); assay: Inhibition of VEGFR2-mediated regenerative angiogenesis in adult zebrafish tail fin proximal vessel at 500 nM treated for 3 days post 5 days of amputation period measured on day 5 by angiography; method in brief: as §4
[17] = biological target: Vascular endothelial growth factor receptor 2 (Danio rerio) (UniProt Q5GIT4); assay: Inhibition of VEGFR2-mediated regenerative angiogenesis in adult zebrafish tail fin assessed as decrease in tissue regeneration at 500 nM after 5 days by angiography; format: tissue-based; method in brief: as §4
[18] = biological target: Vascular endothelial growth factor receptor 2 (Danio rerio) (UniProt Q5GIT4); assay: Inhibition of VEGFR2-mediated regenerative angiogenesis in adult zebrafish tail fin proximal vessel at 500 nM treated for 3 days post 5 days of amputation period measured on day 8 by angiography; method in brief: as §4
[19] = biological target: Vascular endothelial growth factor receptor 2 (Danio rerio) (UniProt Q5GIT4); assay: Inhibition of VEGFR2-mediated regenerative angiogenesis in wild type adult zebrafish tail fin vessel assessed as vascularization of newly generated tissues at 100 nM measured on day 3 post treatment by angiography; format: tissue-based; set-up: scale not given: the % may be the effect or the level left; method in brief: as §2
Danio rerio [20] = organism: Danio rerio; assay: Effect on ephrinB2a mRNA expression in adult zebrafish tail fin at 500 nM treated for 3 days measured on day 5 following drug washout by real-time PCR analysis
Danio rerio [21] = organism: Danio rerio; assay: Decrease in VEGFR2 gene expression in adult zebrafish tail fin at 500 nM treated for 3 days measured on day 4 following drug washout by real-time PCR analysis
[22] = biological target: Vascular endothelial growth factor receptor 2 (Danio rerio) (UniProt Q5GIT4); assay: Partial inhibition of VEGFR2-mediated regenerative angiogenesis in adult zebrafish tail fin vessel at 100 nM after 3 days by microscopy; method in brief: as §1
Danio rerio [23] = organism: Danio rerio; assay: Decrease in FGFR1 mRNA expression in adult zebrafish tail fin at 500 nM measured on day 2 post treatment by in-situ hybridization assay
[24] = biological target: Vascular endothelial growth factor receptor 2 (Danio rerio) (UniProt Q5GIT4); assay: Inhibition of VEGFR2-mediated regenerative angiogenesis in adult zebrafish tail fin vessel at 500 to 1000 nM after 3 days by microscopy
Danio rerio [25] = organism: Danio rerio; assay: Effect on semaphorin3aa mRNA expression in adult zebrafish tail fin at 500 nM treated for 3 days measured on day 5 following drug washout by real-time PCR analysis
[26] = biological target: Vascular endothelial growth factor receptor 2 (Danio rerio) (UniProt Q5GIT4); assay: Inhibition of VEGFR2-mediated regenerative angiogenesis in adult zebrafish tail fin distal vessel at 500 nM treated for 3 days post 5 days of amputation period measured on day 5 by angiography; method in brief: as §4
[27] = biological target: Vascular endothelial growth factor receptor 2 (Danio rerio) (UniProt Q5GIT4); assay: Inhibition of VEGFR2-mediated VEGFA mRNA expression in adult zebrafish tail fin at 500 nM after 1.5 days by in-situ hybridization assay
[28] = biological target: Vascular endothelial growth factor receptor 2 (Danio rerio) (UniProt Q5GIT4); assay: Inhibition of VEGFR2-mediated regenerative angiogenesis in adult zebrafish tail fin vessel harboring hypomorphic mutation in grlm145 gene assessed as vascularization of newly generated tissues at 100 nM measured on day 3 post treatment by angiography; format: tissue-based; set-up: scale not given: the % may be the effect or the level left; method in brief: as §2
Danio rerio [29] = organism: Danio rerio; assay: Decrease in VEGFR2 gene expression in adult zebrafish tail fin at 500 nM treated for 3 days measured on day 5 following drug washout by real-time PCR analysis
[30] = biological target: Vascular endothelial growth factor receptor 2 (Danio rerio) (UniProt Q5GIT4); assay: Inhibition of VEGFR2-mediated regenerative angiogenesis in adult zebrafish tail fin assessed as amount of tissue regeneration at 500 nM measured on day 7 post treatment by angiography; format: tissue-based; method in brief: as §4
[31] = biological target: Vascular endothelial growth factor receptor 2 (Danio rerio) (UniProt Q5GIT4); assay: Inhibition of VEGFR2-mediated regenerative angiogenesis in adult zebrafish tail fin assessed disruption of actin filament at 500 nM measured after 1 week or recovery post amputation by immunohistochemistry
[32] = biological target: Vascular endothelial growth factor receptor 2 (Danio rerio) (UniProt Q5GIT4); assay: Inhibition of VEGFR2-mediated regenerative angiogenesis in PLCgamma1y10 gene-deficient adult zebrafish tail fin vessel assessed as vascularization of newly generated tissues at 100 nM measured on day 3 post treatment by angiography; format: tissue-based; set-up: scale not given: the % may be the effect or the level left; method in brief: as §2
[33] = biological target: Vascular endothelial growth factor receptor 2 (Danio rerio) (UniProt Q5GIT4); assay: Inhibition of VEGFR2-mediated regenerative angiogenesis in adult zebrafish tail fin assessed disruption of actin filament at 500 nM after 14 days by immunohistochemistry
[34] = biological target: Vascular endothelial growth factor receptor 2 (Danio rerio) (UniProt Q5GIT4); assay: Mild inhibition of VEGFR2-mediated regenerative angiogenesis in adult zebrafish tail fin vessel at 100 to 500 nM after 3 days by microscopy; method in brief: as §1

Vascular endothelial growth factor receptor 2 (Danio rerio), sequence (Q5GIT4 whole entry, the tested form may be a part): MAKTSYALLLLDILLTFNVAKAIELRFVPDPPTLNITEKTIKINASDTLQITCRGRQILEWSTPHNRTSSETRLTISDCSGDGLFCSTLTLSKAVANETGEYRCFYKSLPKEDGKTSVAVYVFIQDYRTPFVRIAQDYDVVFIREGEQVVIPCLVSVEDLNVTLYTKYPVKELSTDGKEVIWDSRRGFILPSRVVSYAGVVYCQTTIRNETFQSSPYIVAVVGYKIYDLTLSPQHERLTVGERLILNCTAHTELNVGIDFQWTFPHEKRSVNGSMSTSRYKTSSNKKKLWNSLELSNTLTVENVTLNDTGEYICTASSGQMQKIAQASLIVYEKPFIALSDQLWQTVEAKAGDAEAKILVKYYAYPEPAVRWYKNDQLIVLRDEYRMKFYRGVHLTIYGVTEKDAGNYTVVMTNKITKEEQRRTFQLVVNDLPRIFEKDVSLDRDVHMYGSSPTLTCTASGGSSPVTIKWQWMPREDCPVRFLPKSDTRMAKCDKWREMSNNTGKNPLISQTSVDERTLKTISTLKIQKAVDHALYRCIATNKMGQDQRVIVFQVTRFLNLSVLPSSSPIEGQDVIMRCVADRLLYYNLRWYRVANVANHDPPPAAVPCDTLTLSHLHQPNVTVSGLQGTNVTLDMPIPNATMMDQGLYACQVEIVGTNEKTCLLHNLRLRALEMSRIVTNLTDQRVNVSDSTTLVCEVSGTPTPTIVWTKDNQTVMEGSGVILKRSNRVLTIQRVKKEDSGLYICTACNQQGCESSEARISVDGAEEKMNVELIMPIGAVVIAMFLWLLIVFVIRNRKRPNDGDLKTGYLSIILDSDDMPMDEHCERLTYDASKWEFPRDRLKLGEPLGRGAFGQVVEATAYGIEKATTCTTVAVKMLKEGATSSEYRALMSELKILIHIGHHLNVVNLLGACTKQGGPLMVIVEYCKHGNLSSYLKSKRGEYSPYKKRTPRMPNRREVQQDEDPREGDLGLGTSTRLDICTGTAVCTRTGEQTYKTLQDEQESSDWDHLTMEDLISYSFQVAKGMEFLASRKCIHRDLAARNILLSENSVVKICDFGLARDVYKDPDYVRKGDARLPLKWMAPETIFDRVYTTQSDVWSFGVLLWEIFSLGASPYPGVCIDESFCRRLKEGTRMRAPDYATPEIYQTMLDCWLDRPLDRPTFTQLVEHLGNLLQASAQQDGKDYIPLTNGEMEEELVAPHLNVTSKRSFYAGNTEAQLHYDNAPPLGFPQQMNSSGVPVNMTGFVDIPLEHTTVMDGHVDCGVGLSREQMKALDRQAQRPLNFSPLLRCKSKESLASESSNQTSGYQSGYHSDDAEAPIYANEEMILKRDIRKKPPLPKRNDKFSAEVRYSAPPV

## O=C(Nc1cccc(C(F)(F)F)c1)c1ccccc1NCc1ccncc1
[1]
  inhibition: Active

## Cc1cc(C)c(/C=C2\C(=O)Nc3ccccc32)[nH]1
[2]
  inhibition: inactive

## Clc1ccc(Nc2nnc(Cc3ccncc3)c3ccccc23)cc1
[3]
  Activity: 50%
[4]
  Activity: inactive
[5]
  inhibition: inactive
[6]
  inhibition: Active
[7]
  regenerated tissue length: 800 µm
[8]
  Activity: inactive
Danio rerio [9]
  inhibition: Active
Danio rerio [10]
  inhibition: Active
[11]
  Activity: inactive
[12]
  inhibition: inactive
[13]
  inhibition: Active
[14]
  inhibition: Active
[15]
  inhibition: inactive
[16]
  inhibition: inactive
[17]
  inhibition: Active
[18]
  inhibition: inactive
[19]
  Activity: 50%
Danio rerio [20]
  Activity: inactive
Danio rerio [21]
  inhibition: inactive
[22]
  inhibition: Active
Danio rerio [23]
  inhibition: inactive
[24]
  inhibition: Active
Danio rerio [25]
  Activity: inactive
[26]
  inhibition: Active
[27]
  inhibition: inactive
[28]
  Activity: 30%
Danio rerio [29]
  inhibition: inactive
[30]
  regenerated tissue length: 800 µm
[31]
  inhibition: Active
[32]
  Activity: 30%
[33]
  inhibition: inactive

## CCN(CC)CCNC(=O)c1c(C)[nH]c(/C=C2\C(=O)Nc3ccc(Cl)cc32)c1C
[34]
  inhibition: Active
[24]
  inhibition: Active
